Measured values taken from ChEMBL document CHEMBL3872218, “Synthesis and T-type calcium channel-blocking effects of aryl(1,5-disubstituted-pyrazol-3-yl)methyl sulfonamides for neuropathic pain treatment” (Eur J Med Chem, 2016).

Columns and labels:
Homo sapiens = species on record: Homo sapiens; assay: Inhibition of N-type Ca2+ channel (unknown origin) at 10 uM by whole-cell patch clamp method relative to control
Rattus norvegicus [1] = assay: Antineuropathic pain activity in rat spinal nerve ligation model assessed as effect on mechanical allodynia by measuring frequency of paw withdrawal at 100 mg/kg, po measured at 1 hr relative to control; format: functional
Method in brief: (§1)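 Spinal nerve ligation rats tested 2 weeks after nerve surgery, 100 mg/kg oral, n = 4 per group. Behaviour re-tested at 1, 3 and 5 h after dosing. Mechanical allodynia: von Frey filament applied five times, every 3–4 s, to the hind paw on a wire mesh floor. Cold allodynia: acetone applied to the plantar hind paw on a metal mesh floor.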

[2] = biological target: T1, Voltage-dependent T-type calcium channel subunit alpha-1H (Homo sapiens, UniProt O95180); assay: Inhibition of Cav3.2 alpha1H (unknown origin) expressed in HEK293 cells by whole-cell patch clamp method; format: cell-based
T1 sequence (O95180 whole entry): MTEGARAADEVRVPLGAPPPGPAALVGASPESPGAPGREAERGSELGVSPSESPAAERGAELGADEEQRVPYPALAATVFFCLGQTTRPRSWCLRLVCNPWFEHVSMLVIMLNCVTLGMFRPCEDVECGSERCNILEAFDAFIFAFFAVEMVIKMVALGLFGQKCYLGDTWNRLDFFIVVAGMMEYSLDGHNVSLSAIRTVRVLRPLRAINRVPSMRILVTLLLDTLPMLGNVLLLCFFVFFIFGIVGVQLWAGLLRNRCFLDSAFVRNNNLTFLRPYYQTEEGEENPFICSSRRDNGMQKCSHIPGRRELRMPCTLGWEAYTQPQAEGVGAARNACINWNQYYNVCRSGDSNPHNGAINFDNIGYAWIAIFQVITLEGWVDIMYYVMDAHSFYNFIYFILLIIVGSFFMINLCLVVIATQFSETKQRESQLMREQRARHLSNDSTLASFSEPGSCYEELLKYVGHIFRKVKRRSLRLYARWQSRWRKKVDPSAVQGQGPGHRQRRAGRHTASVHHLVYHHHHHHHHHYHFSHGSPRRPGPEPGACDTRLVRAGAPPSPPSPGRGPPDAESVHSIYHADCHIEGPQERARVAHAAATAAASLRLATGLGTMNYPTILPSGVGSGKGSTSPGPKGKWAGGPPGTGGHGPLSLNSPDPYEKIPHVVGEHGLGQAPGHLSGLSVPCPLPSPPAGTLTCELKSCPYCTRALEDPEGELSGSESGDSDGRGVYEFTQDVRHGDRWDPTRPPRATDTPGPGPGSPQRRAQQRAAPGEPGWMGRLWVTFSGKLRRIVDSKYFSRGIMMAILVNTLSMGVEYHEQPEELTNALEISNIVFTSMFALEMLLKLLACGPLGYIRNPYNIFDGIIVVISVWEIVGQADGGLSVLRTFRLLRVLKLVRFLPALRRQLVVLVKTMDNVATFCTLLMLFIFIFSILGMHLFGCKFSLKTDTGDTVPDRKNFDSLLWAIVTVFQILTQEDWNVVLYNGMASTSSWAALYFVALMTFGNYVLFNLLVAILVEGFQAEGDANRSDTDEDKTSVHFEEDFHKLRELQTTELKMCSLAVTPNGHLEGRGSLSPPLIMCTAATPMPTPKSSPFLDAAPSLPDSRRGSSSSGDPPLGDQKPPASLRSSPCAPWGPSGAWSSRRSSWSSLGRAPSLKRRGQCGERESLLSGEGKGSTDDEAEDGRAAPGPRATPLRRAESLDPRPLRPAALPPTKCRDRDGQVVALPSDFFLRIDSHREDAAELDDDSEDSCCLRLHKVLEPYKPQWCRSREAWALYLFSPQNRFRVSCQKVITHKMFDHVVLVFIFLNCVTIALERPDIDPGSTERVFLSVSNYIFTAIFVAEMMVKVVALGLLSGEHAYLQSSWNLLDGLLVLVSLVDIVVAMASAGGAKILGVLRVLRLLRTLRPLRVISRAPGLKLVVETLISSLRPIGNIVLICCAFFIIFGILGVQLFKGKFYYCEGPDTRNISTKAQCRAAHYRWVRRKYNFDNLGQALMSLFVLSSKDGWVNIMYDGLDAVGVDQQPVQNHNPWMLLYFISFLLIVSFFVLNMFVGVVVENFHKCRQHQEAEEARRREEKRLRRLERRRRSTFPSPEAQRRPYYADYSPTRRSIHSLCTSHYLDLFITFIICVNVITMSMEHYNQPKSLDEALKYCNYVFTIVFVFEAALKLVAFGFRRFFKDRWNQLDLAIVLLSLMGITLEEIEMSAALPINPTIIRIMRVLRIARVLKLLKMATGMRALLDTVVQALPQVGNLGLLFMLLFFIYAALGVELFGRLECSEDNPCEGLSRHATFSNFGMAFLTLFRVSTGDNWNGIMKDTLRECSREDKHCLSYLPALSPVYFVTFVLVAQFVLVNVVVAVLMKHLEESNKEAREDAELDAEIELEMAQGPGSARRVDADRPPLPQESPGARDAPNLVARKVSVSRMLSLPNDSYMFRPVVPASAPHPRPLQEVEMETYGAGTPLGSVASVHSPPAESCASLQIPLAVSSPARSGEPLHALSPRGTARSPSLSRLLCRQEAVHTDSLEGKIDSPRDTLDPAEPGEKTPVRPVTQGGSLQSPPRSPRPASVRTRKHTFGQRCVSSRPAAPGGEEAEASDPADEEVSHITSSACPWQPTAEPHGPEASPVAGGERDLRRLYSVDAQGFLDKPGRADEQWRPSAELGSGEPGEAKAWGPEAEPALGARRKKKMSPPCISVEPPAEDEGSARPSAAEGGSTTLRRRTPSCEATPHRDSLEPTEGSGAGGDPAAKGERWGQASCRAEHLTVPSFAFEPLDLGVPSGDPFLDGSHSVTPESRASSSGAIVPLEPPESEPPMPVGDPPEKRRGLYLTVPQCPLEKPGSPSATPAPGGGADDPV
Method in brief: (§2)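 Whole-cell patch clamp on HEK293 cells expressing Cav3.1 or Cav3.2. T-type currents evoked every 15 s by a 50-ms step from −100 mV to −30 mV. External solution (mM): 140 NaCl, 2 CaCl₂, 10 HEPES, 10 glucose, pH 7.4.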

CYP1A2 = biological target: T2, CYP1A2 (Homo sapiens, UniProt P05177); assay: Inhibition of human CYP1A2 assessed as remaining activity at 10 uM using vivid CYP450 substrate measured after 15 mins by fluorescence assay relative to alpha-naphthoflavon; format: ADME; details: probe vivid CYP450 substrate, read-out: Activity
T2 sequence (P05177 whole entry): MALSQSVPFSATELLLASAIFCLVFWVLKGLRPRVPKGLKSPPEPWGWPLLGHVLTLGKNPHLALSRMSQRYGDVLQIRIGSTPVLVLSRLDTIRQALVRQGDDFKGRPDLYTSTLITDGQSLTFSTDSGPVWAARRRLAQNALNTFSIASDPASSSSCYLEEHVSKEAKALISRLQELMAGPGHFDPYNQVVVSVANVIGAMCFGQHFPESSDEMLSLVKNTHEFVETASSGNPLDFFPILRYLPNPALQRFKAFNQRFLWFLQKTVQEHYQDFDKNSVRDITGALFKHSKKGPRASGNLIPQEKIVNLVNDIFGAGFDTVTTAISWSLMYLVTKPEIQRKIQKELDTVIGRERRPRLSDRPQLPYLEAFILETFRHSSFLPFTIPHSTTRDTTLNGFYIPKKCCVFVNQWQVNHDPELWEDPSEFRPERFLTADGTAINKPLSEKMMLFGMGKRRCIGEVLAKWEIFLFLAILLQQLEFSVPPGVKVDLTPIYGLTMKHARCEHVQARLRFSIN
Method in brief: (§3)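 Vivid fluorescence CYP assay: test compound at […] in water, mixed with BACULOSOMES master pre-mix and regeneration system, preincubated 15 min at 37 °C. Reaction started with Vivid substrate and NADPH. Remaining activity read by fluorescence as % of control, triplicate, mean ± SD. Isoform-specific reference inhibitors: α-naphthoflavone (1A2), sulfaphenazole (2C9), quinidine (2D6), ketoconazole (3A4).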

Rattus norvegicus [3] = assay: Antineuropathic pain activity in rat spinal nerve ligation model assessed as effect on mechanical allodynia by measuring frequency of paw withdrawal at 100 mg/kg, po measured at 1 hr relative to gabapentin; format: functional; method in brief: as §1
Rattus norvegicus [4] = assay: Poteny index, ratio of test compound to gabapentin antineuropathic pain activity in rat spinal nerve ligation model assessed as effect on mechanical allodynia by measuring frequency of paw withdrawal at 100 mg, po measured after 1 hr; format: functional
[5] = biological target: Voltage-gated inwardly rectifying potassium channel KCNH2 (Homo sapiens, UniProt Q12809); assay: Inhibition of human ERG expressed in CHOK1 cells by whole-cell patch clamp method; format: cell-based, CHO-K1
Rattus norvegicus [6] = assay: Antineuropathic pain activity in rat spinal nerve ligation model assessed as effect on cold allodynia by measuring frequency of paw withdrawal at 100 mg/kg, po measured at 5 hrs relative to control; format: functional; method in brief: as §1
Rattus norvegicus [7] = assay: Antineuropathic pain activity in rat spinal nerve ligation model assessed as effect on cold allodynia by measuring frequency of paw withdrawal at 100 mg/kg, po measured at 1 hr relative to gabapentin; format: functional; method in brief: as §1
Rattus norvegicus [8] = assay: Antineuropathic pain activity in rat spinal nerve ligation model assessed as effect on cold allodynia by measuring frequency of paw withdrawal at 100 mg/kg, po measured at 1 hr relative to control; format: functional; method in brief: as §1
CYP2C9 = CYP2C9 (Homo sapiens, UniProt P11712); assay: Inhibition of human CYP2C9 assessed as remaining activity at 10 uM using vivid CYP450 substrate measured after 15 mins by fluorescence assay relative to sulfaphenazol; format: ADME; details: probe vivid CYP450 substrate, read-out: Activity; method in brief: as §3
CYP2D6 = CYP2D6 (Homo sapiens, UniProt P10635); assay: Inhibition of human CYP2D6 assessed as remaining activity at 10 uM using vivid CYP450 substrate measured after 15 mins by fluorescence assay relative to quinidine; format: ADME; details: probe vivid CYP450 substrate, read-out: Activity; method in brief: as §3
Rattus norvegicus [9] = assay: Antineuropathic pain activity in rat spinal nerve ligation model assessed as effect on cold allodynia by measuring frequency of paw withdrawal at 100 mg/kg, po measured at 3 hrs relative to gabapentin; format: functional; method in brief: as §1
[10] = Metabolic stability in human liver microsomes assessed as compound remaining at 1 uM in presence of NADPH as cofactor by LC-MS/MS method; format: ADME; details: read-out: Stability
Method in brief: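 Pooled mixed-gender human liver microsomes incubated with compound at 37 °C with NADPH as cofactor. Result given as % parent compound remaining.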

Rattus norvegicus [11] = assay: Antineuropathic pain activity in rat spinal nerve ligation model assessed as effect on mechanical allodynia by measuring frequency of paw withdrawal at 100 mg/kg, po measured at 3 hrs relative to gabapentin; format: functional; method in brief: as §1
Rattus norvegicus [12] = assay: Antineuropathic pain activity in rat spinal nerve ligation model assessed as effect on cold allodynia by measuring frequency of paw withdrawal at 100 mg/kg, po measured at 5 hrs relative to gabapentin; format: functional; method in brief: as §1
Rattus norvegicus [13] = assay: Antineuropathic pain activity in rat spinal nerve ligation model assessed as effect on cold allodynia by measuring frequency of paw withdrawal at 100 mg/kg, po measured at 3 hrs relative to control; format: functional; method in brief: as §1
[14] = biological target: T3, Voltage-dependent T-type calcium channel subunit alpha-1G (Homo sapiens, UniProt O43497); assay: Inhibition of Cav3.1 alpha1G (unknown origin) expressed in HEK293 cells assessed as decrease in KCl-induced depolarization mediated intracellular Ca2+ level at 10 uM by fluo3/AM based high throughput screening assay relative to control; format: cell-based
T3 sequence (O43497 whole entry): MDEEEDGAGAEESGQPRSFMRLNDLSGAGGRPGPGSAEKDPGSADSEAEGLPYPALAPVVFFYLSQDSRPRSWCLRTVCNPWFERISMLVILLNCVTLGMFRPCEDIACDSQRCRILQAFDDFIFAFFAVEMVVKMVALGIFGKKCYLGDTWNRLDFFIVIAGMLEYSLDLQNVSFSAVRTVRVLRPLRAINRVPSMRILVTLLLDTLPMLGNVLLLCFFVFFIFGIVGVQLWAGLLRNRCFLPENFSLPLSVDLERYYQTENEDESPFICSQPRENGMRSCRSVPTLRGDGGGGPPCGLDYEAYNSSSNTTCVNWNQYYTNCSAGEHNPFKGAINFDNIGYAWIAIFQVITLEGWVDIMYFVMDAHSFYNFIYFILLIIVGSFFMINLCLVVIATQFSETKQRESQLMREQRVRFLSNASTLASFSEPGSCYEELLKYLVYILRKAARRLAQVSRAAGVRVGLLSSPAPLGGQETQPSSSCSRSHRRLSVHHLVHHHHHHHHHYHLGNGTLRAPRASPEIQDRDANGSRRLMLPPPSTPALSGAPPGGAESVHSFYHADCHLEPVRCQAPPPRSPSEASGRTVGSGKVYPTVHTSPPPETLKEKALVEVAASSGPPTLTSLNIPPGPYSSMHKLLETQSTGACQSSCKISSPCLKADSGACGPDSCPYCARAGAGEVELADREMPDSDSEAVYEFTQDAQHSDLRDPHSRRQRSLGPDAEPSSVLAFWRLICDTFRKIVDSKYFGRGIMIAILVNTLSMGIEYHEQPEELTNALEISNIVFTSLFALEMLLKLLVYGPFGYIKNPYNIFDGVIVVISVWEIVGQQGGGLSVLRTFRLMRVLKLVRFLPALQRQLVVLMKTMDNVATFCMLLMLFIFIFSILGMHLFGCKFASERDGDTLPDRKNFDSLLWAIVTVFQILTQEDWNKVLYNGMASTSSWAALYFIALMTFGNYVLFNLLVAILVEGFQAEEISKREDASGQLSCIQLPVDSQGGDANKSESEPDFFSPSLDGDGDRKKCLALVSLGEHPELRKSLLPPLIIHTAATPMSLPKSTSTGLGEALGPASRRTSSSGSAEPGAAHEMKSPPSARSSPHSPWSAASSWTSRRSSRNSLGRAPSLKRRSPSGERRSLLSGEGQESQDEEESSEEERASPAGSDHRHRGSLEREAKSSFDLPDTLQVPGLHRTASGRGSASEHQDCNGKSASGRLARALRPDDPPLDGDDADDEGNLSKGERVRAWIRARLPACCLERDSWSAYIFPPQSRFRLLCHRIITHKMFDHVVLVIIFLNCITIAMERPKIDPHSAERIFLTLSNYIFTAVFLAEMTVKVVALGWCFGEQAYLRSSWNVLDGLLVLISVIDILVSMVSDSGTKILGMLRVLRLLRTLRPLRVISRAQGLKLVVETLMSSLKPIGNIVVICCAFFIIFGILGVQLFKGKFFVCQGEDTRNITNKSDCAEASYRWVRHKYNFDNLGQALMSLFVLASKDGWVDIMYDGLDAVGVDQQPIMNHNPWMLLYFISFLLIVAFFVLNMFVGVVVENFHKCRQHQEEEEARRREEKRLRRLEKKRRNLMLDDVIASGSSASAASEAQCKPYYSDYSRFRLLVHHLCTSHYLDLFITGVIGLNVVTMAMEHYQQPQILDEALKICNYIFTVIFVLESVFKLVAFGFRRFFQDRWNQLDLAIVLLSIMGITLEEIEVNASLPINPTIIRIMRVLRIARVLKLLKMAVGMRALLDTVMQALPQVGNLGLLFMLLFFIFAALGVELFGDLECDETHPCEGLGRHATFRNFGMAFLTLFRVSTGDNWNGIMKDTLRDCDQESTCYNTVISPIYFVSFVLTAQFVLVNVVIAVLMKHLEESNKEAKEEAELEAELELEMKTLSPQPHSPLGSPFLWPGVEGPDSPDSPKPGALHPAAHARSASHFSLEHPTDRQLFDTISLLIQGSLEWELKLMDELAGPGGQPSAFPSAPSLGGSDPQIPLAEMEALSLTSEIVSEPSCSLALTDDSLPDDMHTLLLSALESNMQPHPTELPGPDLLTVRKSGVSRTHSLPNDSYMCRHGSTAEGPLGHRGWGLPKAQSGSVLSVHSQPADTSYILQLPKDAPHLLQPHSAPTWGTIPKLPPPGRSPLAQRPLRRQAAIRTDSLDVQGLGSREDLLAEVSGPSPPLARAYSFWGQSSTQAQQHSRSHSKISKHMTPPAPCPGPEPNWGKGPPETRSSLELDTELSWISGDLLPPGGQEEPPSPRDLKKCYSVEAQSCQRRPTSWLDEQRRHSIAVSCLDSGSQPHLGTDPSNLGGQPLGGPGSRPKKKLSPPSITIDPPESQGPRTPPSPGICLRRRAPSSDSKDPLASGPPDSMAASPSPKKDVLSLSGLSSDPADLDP
Method in brief: (§4)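 HEK293 cells stably expressing Cav3.1 or Cav3.2 plated at 4 × 10⁴ cells/well and used the next day. Loaded 60 min at room temperature with […] fluo3/AM plus 0.001% Pluronic F-127 in HEPES-buffered saline (1.8 mM CaCl₂, pH 7.4). Ca²⁺ fluorescence read on FDSS6000 as % inhibition, compound at […].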

Rattus norvegicus [15] = assay: Antineuropathic pain activity in rat spinal nerve ligation model assessed as effect on mechanical allodynia by measuring frequency of paw withdrawal at 100 mg/kg, po measured at 5 hrs relative to control; format: functional; method in brief: as §1
CYP3A4 = CYP3A4 (Homo sapiens, UniProt P08684); assay: Inhibition of human CYP3A4 assessed as remaining activity at 10 uM using vivid CYP450 substrate measured after 15 mins by fluorescence assay relative to ketoconazole; format: ADME; details: probe vivid CYP450 substrate, read-out: Activity; method in brief: as §3
Rattus norvegicus [16] = assay: Antineuropathic pain activity in rat spinal nerve ligation model assessed as effect on mechanical allodynia by measuring frequency of paw withdrawal at 100 mg/kg, po measured at 5 hrs relative to gabapentin; format: functional; method in brief: as §1
[17] = biological target: T1, Voltage-dependent T-type calcium channel subunit alpha-1H; assay: Inhibition of Cav3.2 alpha1H (unknown origin) expressed in HEK293 cells assessed as decrease in KCl-induced depolarization mediated intracellular Ca2+ level at 10 uM by fluo3/AM based high throughput screening assay relative to control; format: cell-based; method in brief: as §4
Rattus norvegicus [18] = assay: Poteny index, ratio of test compound to mibefradil antineuropathic pain activity in rat spinal nerve ligation model assessed as effect on mechanical allodynia by measuring frequency of paw withdrawal at 100 mg, po measured after 1 hr; format: functional
Rattus norvegicus [19] = assay: Antineuropathic pain activity in rat spinal nerve ligation model assessed as effect on mechanical allodynia by measuring frequency of paw withdrawal at 100 mg/kg, po measured at 3 hrs relative to control; format: functional; method in brief: as §1
[20] = biological target: T3, Voltage-dependent T-type calcium channel subunit alpha-1G; assay: Inhibition of Cav3.1 alpha1G (unknown origin) expressed in HEK293 cells by whole-cell patch clamp method; format: cell-based; method in brief: as §2

SMILES: CC(C)Cc1cc(CNS(=O)(=O)c2ccccc2)nn1-c1ccccc1
- inhibition (Homo sapiens): 38.2%
- MPE (Rattus norvegicus [1]): 45.95%
- IC50 [2]: 5.8 µM
- activity at 0.25 h, 10 µM (CYP1A2): 36.6%
- MPE (Rattus norvegicus [3]): 416.59%
- Ratio (Rattus norvegicus [4]): 3
- IC50 [5]: 21 µM
- MPE (Rattus norvegicus [6]): 74.17%
- MPE (Rattus norvegicus [7]): 236.08%
- MPE (Rattus norvegicus [8]): 103.9%
- activity at 0.25 h, 10 µM (CYP2C9): 38.4%
- activity at 0.25 h, 10 µM (CYP2D6): 208%
- MPE (Rattus norvegicus [9]): 101.52%
- remaining at 1 µM [10]: 13.9%
- MPE (Rattus norvegicus [11]): 64.01%
- MPE (Rattus norvegicus [12]): 169.88%
- MPE (Rattus norvegicus [13]): 81.73%
- inhibition [14]: 61.4%
- MPE (Rattus norvegicus [15]): 30.91%
- activity at 0.25 h, 10 µM (CYP3A4): 69.6%
- MPE (Rattus norvegicus [16]): 68.26%
- inhibition [17]: 63.9%
- Ratio (Rattus norvegicus [18]): 3
- MPE (Rattus norvegicus [19]): 36.45%
- IC50 [20]: 5.65 µM
